Assay results published in ChEMBL document CHEMBL1151473, “Posaconazole activity against Candida glabrata after exposure to caspofungin or amphotericin B” (2008).
≈ marks a conversion by molar mass, not a printed value. Calls of active or inactive are those of the source. The rule behind the calls is not given here.

Key:
[1] = test system: Nakaseomyces glabratus; test: Antifungal activity against Candida glabrata isolate 4198 after 48 hrs by broth microdilution method; format: functional
Outline: (§1)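 CLSI broth microdilution with final drug concentrations […], incubated at 35°C and read spectrophotometrically at 490 nm at 24 and 48 h. MIC is the first concentration giving 50% turbidity reduction versus control, or 90% for amphotericin B. Run in quintuplicate.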

[2] = test system: Candida parapsilosis; test: Antifungal activity against Candida parapsilosis ATCC 22019 after 48 hrs by broth microdilution method; format: functional; conditions: Lodderomyces parapsilosis, ATCC 22019, 48 h; outline: as §1
[3] = test system: Nakaseomyces glabratus; test: Antifungal activity against Candida glabrata isolate 4205 after 48 hrs by broth microdilution method; format: functional; conditions: isolate 4205, 48 h; outline: as §1
[4] = test system: Nakaseomyces glabratus; test: Antifungal activity against Candida glabrata isolate 4370 after 48 hrs by broth microdilution method; format: functional; outline: as §1
[5] = test system: Nakaseomyces glabratus; test: Antifungal activity against Candida glabrata isolate 4293 after 48 hrs by broth microdilution method; format: functional; outline: as §1
[6] = test system: Nakaseomyces glabratus; test: Antifungal activity against Candida glabrata isolate 4293 pretreated overnight with 0.5 times of caspofungin MIC measured at 5 ug/disk after 24 hrs by halo assay; format: functional; conditions: read-out: IZ
Outline: (§2)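 Exposed or unexposed C. glabrata 4293 cells (1 x 10^6 CFU/ml) plated on Mueller-Hinton agar with methylene blue. 6-mm disks loaded with 20 µl posaconazole at 5 or 15 µg. Incubated at 35°C; inhibition zone diameters measured at 24 and 48 h; quintuplicate.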

[7] = test system: Nakaseomyces glabratus; test: Antifungal activity against Candida glabrata isolate 4293 pretreated overnight with 0.125 times of caspofungin MIC measured at 15 ug/disk after 24 hrs by halo assay; format: functional; conditions: read-out: IZ; outline: as §2
[8] = test system: Nakaseomyces glabratus; test: Antifungal activity against Candida glabrata isolate 4293 pretreated overnight with 0.125 times of amphotericin B MIC measured at 5 ug/disk after 24 hrs by halo assay; format: functional; conditions: read-out: IZ; outline: as §2
[9] = test system: Nakaseomyces glabratus; test: Antifungal activity against Candida glabrata isolate 4205 pretreated overnight with 0.5 times of amphotericin B MIC measured after 48 hrs by broth microdilution method; format: functional
[10] = test system: Nakaseomyces glabratus; test: Antifungal activity against Candida glabrata isolate 4293 at 15 ug/disk after 24 hrs by halo assay; format: functional; conditions: isolate 4293, 24 h, read-out: IZ; outline: as §2
[11] = test system: Nakaseomyces glabratus; test: Antifungal activity against Candida glabrata isolate 4293 pretreated overnight with 0.5 times of caspofungin MIC measured after 48 hrs by broth microdilution method; format: functional
[12] = test system: Nakaseomyces glabratus; test: Antifungal activity against Candida glabrata isolate 4293 pretreated overnight with 0.5 times of amphotericin B MIC measured at 15 ug/disk after 24 hrs by halo assay; format: functional; conditions: read-out: IZ; outline: as §2
[13] = test system: Nakaseomyces glabratus; test: Antifungal activity against Candida glabrata isolate 4293 assessed as viable yeast cells pretreated overnight with 0.015 ug/ml caspofungin measured at 0.5 ug/ml after 48 hrs; format: functional
[14] = test system: Nakaseomyces glabratus; test: (§3) Antifungal activity against 2.44 x 10^8 CFU Candida glabrata isolate 4293 infected in CD1 mouse assessed as reduction in colony forming units treated with a therapeutic regimen of sterile saline solution from day 1 to day 2 followed by 15 mg/kg/day drug administration via oral gavage from day 3 to day 6 post […] challenge measured on day 7 postinfection relative to control; format: functional, organism-based
Outline: (§4)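 CD1 male mice, 25 g, made neutropenic with intraperitoneal cyclophosphamide at 200 mg/kg/day on days −4, +1 and +4. Infected intravenously with C. glabrata 4293 in 0.2 ml. Therapy starts 24 h postchallenge: sterile saline placebo, then once-daily oral gavage in 0.2 ml. Kidney pairs homogenized and plated on Sabouraud dextrose agar for CFU; seven to eight animals per group; medians reported.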

[15] = test system: Nakaseomyces glabratus; test: Antifungal activity against Candida glabrata isolate 4293 at 5 ug/disk after 24 hrs by halo assay; format: functional; conditions: isolate 4293, 24 h, read-out: IZ; outline: as §2
[16] = test system: Nakaseomyces glabratus; test: Antifungal activity against Candida glabrata isolate 4370 pretreated overnight with 0.5 times of caspofungin MIC measured after 48 hrs by broth microdilution method; format: functional
[17] = test system: Nakaseomyces glabratus; test: Antifungal activity against Candida glabrata isolate 4293 pretreated overnight with 0.5 times of caspofungin MIC measured at 15 ug/disk after 24 hrs by halo assay; format: functional; conditions: read-out: IZ; outline: as §2
[18] = test system: Nakaseomyces glabratus; test: Antifungal activity against Candida glabrata isolate 4293 pretreated overnight with 0.125 times of amphotericin B MIC measured at 15 ug/disk after 24 hrs by halo assay; format: functional; conditions: read-out: IZ; outline: as §2
[19] = test system: Nakaseomyces glabratus; test: Antifungal activity against Candida glabrata isolate 4293 pretreated overnight with 0.5 times of amphotericin B MIC measured at 5 ug/disk after 24 hrs by halo assay; format: functional; conditions: read-out: IZ; outline: as §2
[20] = test system: Nakaseomyces glabratus; test: Antifungal activity against Candida glabrata isolate 4293 assessed as viable yeast cells pretreated overnight with 0.25 ug/ml caspofungin measured at 0.5 ug/ml after 48 hrs; format: functional
[21] = test system: Nakaseomyces glabratus; test: as §3, with “1.04” for “2.44”, “30” for “15”; format: functional, organism-based; outline: as §4
[22] = test system: Nakaseomyces glabratus; test: Antifungal activity against Candida glabrata isolate 4198 pretreated overnight with 0.5 times of amphotericin B MIC measured after 48 hrs by broth microdilution method; format: functional
[23] = test system: Nakaseomyces glabratus; test: Antifungal activity against Candida glabrata isolate 4293 assessed as viable yeast cells pretreated overnight with 0.015 ug/ml caspofungin measured at 4 ug/ml measured after 48 hrs; format: functional
[24] = test system: Nakaseomyces glabratus; test: Antifungal activity against Candida glabrata isolate 4205 pretreated overnight with 0.5 times of caspofungin MIC measured after 48 hrs by broth microdilution method; format: functional
[25] = test system: Nakaseomyces glabratus; test: Antifungal activity against Candida glabrata isolate 4370 pretreated overnight with 0.5 times of amphotericin B MIC measured after 48 hrs by broth microdilution method; format: functional
[26] = test system: Nakaseomyces glabratus; test: Antifungal activity against Candida glabrata isolate 4293 pretreated overnight with 0.5 times of amphotericin B MIC measured after 48 hrs by broth microdilution method; format: functional
[27] = test system: Nakaseomyces glabratus; test: Antifungal activity against Candida glabrata isolate 4293 assessed as viable yeast cells pretreated overnight with 0.25 ug/ml caspofungin measured at 4 ug/ml measured after 48 hrs; format: functional
[28] = test system: Nakaseomyces glabratus; test: Antifungal activity against Candida glabrata isolate 4293 pretreated overnight with 0.125 times of caspofungin MIC measured at 5 ug/disk after 24 hrs by halo assay; format: functional; conditions: read-out: IZ; outline: as §2
[29] = test system: Nakaseomyces glabratus; test: Antifungal activity against Candida glabrata isolate 4198 pretreated overnight with 0.5 times of caspofungin MIC measured after 48 hrs by broth microdilution method; format: functional

Work on `OC(Cn1cncn1)(Cn1cncn1)c1ccc(F)cc1F` [FLUCONAZOLE] yielded an MIC [1] of over 64 µg/mL, an MIC [2] of 4 µg/mL (≈ 13.1 µM) and an MIC [3] of 1 µg/mL (≈ 3.27 µM). It also gave an MIC [4] of 16 µg/mL (≈ 52.2 µM) and an MIC [5] of 32 µg/mL (≈ 104 µM).
In the case of `CC[C@@H]([C@H](C)O)n1ncn(-c2ccc(N3CCN(c4ccc(OC[C@@H]5CO[C@@](Cn6cncn6)(c6ccc(F)cc6F)C5)cc4)CC3)cc2)c1=O` [POSACONAZOLE], the zone of inhibition at 5 µg/disc [6] is reported as 26.8 mm, the zone of inhibition at 15 µg/disc [7] is reported as 29.6 mm and the zone of inhibition at 5 µg/disc [8] is reported as 27 mm. It also gave an MIC [9] of at most 0.03 µg/mL, a zone of inhibition at 15 µg/disc [10] of 30 mm and an MIC [11] of 0.125 µg/mL (≈ 0.178 µM). The MIC [1] was 0.5 µg/mL (≈ 0.713 µM), the zone of inhibition at 15 µg/disc [12] was 29.8 mm and the Activity [13] was 6.2%. The Activity [14] was “Active”, the zone of inhibition at 5 µg/disc [15] was 29 mm and the MIC [16] was 0.125 µg/mL (≈ 0.178 µM). For the same molecule, the zone of inhibition at 15 µg/disc [17] was 29 mm, the zone of inhibition at 15 µg/disc [18] was 30 mm and the zone of inhibition at 5 µg/disc [19] was 28.4 mm. The Activity [20] was 6.2%, the Activity [21] was “Active” and the MIC [22] was 0.5 µg/mL (≈ 0.713 µM). The Activity [23] was 0.01%, the MIC [2] was at most 0.03 µg/mL and the MIC [3] was at most 0.03 µg/mL. For the same molecule, the MIC [4] was 0.06 µg/mL (≈ 0.0856 µM), the MIC [5] was 0.25 µg/mL (≈ 0.357 µM) and the MIC [24] was 0.06 µg/mL (≈ 0.0856 µM). It also gave an MIC [25] of 0.06 µg/mL (≈ 0.0856 µM), an MIC [26] of 0.25 µg/mL (≈ 0.357 µM) and an Activity [27] of 0.01%. The zone of inhibition at 5 µg/disc [28] was 28 mm and the MIC [29] was 1 µg/mL (≈ 1.43 µM).
